In PubChem BioAssay:
Records with an inconclusive call do not appear.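 Rule for the calls, unless noted: active = viability at or below 27.92% in each of two runs, the all-compound median minus 4 SD; inconclusive = no clear call, values can overlap the other calls; inactive = the rest.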

What was measured:
[1] = OD615 S. cerevisiae growth inhibition, permissive medium, pilot counter-assay, permissive growth control for S. cerevisiae lifespan shortening project (AID 705;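 active = growth inhibition above 25% in both replicates, a cutoff set 3 SD above the mean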); conditions: OD615, 24 h, at 10 µM, active compounds read high
Summary of the method: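 assay system = Saccharomyces cerevisiae strain carrying genetically modified DeaD replicative-lifespan system | medium = SC raffinose/galactose permissive medium | dosing = 10 µM single dose, 0.25% DMSO | schedule = 24 h compound exposure at 30 °C after 4 h pre-growth | measured by = OD at 615 nm | read-out basis = growth inhibition from lowered OD615 after 24 h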

[2] = Restrictive medium S. cerevisiae growth inhibition, OD615, pilot screen of yeast lifespan reduction project, restrictive growth control (AID 706;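 active = growth inhibition above a set limit, 3 SD over mean compound inhibition, in both replicates, cut at about 43% in these data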;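 note: modified DeaD lifespan yeast strain shifted to restrictive glucose medium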); conditions: OD615, 48 h, at 10 µM, active compounds read high
Summary of the method: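 Buffer or medium: CSMM-D glucose medium. Material: genetically modified Saccharomyces cerevisiae, DeaD replicative lifespan assay strain. Times: 48 h compound exposure at 30 °C. Measured by: optical density at 615 nm.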

[3] = viability gain of MRP-1-high H69AR cells under doxorubicin, pilot screen, MRP-1 activator project, CellTiter-Glo, duplicate (AID 807;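 active = viability increase at or above a cutoff of the median across tested compounds plus 3 SD, cut at about 8.5% in these data, passing the limit was not always enough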;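 note: compound pretreatment 18-22 h then 72 h combined with doxorubicin; 0% = doxorubicin alone and 100% = vehicle without doxorubicin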); conditions: H69AR viability with doxorubicin, CellTiter-Glo luminescence; at 10 µM; active compounds read high
[4] = growth suppression of beta-catenin knockout HCT116, pilot screen, human colon tumor cells (AID 823;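 active = cell viability at or below a set limit in both duplicate runs, the limit being the all-compound median minus 4 SD, cut at about 23% in these data, passing the limit was not always enough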;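 note: 0% = wells killed by 20 µM Hyamine and 100% = untreated DMSO cell wells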); conditions: CellTiter-Glo, 60 h, at 10 µM, active compounds read low
[5] = growth suppression of PTEN-deleted HCT116, pilot screen, cell-based, HCT116 clonal line, CellTiter-Glo (AID 824); conditions: 60 h, at 10 µM, active compounds read low;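 note: 0% = 20 µM Hyamine control and 100% = vehicle cell control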
[6] = inhibitors of the yeast RAM network, pilot screen, dse1pr::URA3 reporter, 5-FOA selection (AID 869;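 active = inhibition over a set limit, the all-compound mean plus 3 SD, in both replicate runs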;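 note: 0% = DMSO wells with no growth and 100% = 10 µM 1-NA-PP1 with full growth; RAM network block rescues cells from 5-FOA so hits raise OD615 growth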); conditions: S. cerevisiae dse1pr::URA3 5-FOA growth, OD615, 2 d; at 10 µM; active compounds read high; strain carries analog-sensitive mutant Cbk1 kinase
[7] = RAM signaling pathway blockade in yeast – S. cerevisiae, Pdr1DBD-CYC8 efflux-inhibited sensitized strain, primary screen (AID 1298;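 active = RAM network inhibition above 8.4% in each of two replicates, 3 SD over the compound average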;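 note: 0% = DMSO untreated cells without growth and 100% = 10 µM 1-NA-PP1 full growth; higher means more yeast growth rescued from 5-FOA killing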); conditions: S. cerevisiae cbk1-as DSE1-URA3 strain, 5-FOA growth OD615, 2 d; at 50 µM; active compounds read high

O=C1CCc2cc(S(=O)(=O)NC(Cc3ccccc3)C(=O)NCC3CCCO3)ccc2N1 (stereo not given)
inactive: growth inhibition [1] -8.29% | growth inhibition [2] -8.79% | viability increase [3] -2.76% | viability [4] 94.3% | viability [5] 92.8% | inhibition [6] 2.2% | RAM network inhibition [7] 1.49%

CCOC(=O)c1cc2c(=O)n3ccccc3nc2n(C(C)C)c1=NC(=O)c1ccncc1
inactive: growth inhibition [1] 6.47% | growth inhibition [2] 4.03% | viability increase [3] -1.27% | viability [4] 98.3% | viability [5] 94.7% | inhibition [6] -0.45% | RAM network inhibition [7] -0.58%

CCOc1ccc(CC(=O)N2CCN(c3ccc(N4CCOCC4)nn3)CC2)cc1OCC
inactive: growth inhibition [1] -1.33% | growth inhibition [2] 8.3% | viability increase [3] 0.46% | viability [4] 103% | viability [5] 106% | inhibition [6] -0.385% | RAM network inhibition [7] 6.26%

CCc1c(C)sc(NC(=O)c2cc(C3CC3)on2)c1C#N
inactive: growth inhibition [1] -7.33% | growth inhibition [2] 15% | viability increase [3] 1.11% | viability [4] 99% | viability [5] 102% | inhibition [6] 3.36% | RAM network inhibition [7] -0.84%

O=C(COC(=O)c1ccc(Br)c(S(=O)(=O)N2CCOCC2)c1)NCC1CCCO1 (stereo not given)
inactive: growth inhibition [1] -1.59% | growth inhibition [2] -5.15% | viability increase [3] -2.27% | viability [4] 100% | viability [5] 101% | inhibition [6] 3.08% | RAM network inhibition [7] 4.66%

COc1ccc(S(=O)(=O)Cc2ccc(C(=O)N3CCN(c4ncccn4)CC3)o2)cc1
inactive: growth inhibition [1] -2.81% | growth inhibition [2] 4.27% | viability increase [3] -2.72% | viability [4] 106% | viability [5] 103% | inhibition [6] 2.58% | RAM network inhibition [7] 2.27%

CC(=O)Nc1ccc(S(=O)(=O)N2CCSCC2)cc1
inactive: growth inhibition [1] -14.7% | growth inhibition [2] -27.7% | viability increase [3] -2.25% | viability [4] 98.6% | viability [5] 98.5% | inhibition [6] 1.88% | RAM network inhibition [7] 3.21%

N#CCC(=O)Nc1sc2c(c1C(N)=O)CCCC2
inactive: growth inhibition [1] -12.7% | growth inhibition [2] -7.35% | viability increase [3] -1.93% | viability [4] 97.5% | viability [5] 99.9% | inhibition [6] 3.18% | RAM network inhibition [7] 0.67%

O=C(NC1CCCCC1)C1CC(=O)N(c2ccc(Cl)cc2)C1 (stereo not given)
inactive: growth inhibition [1] -4.29% | growth inhibition [2] 1.57% | viability increase [3] -0.58% | viability [4] 95.5% | viability [5] 90.4% | inhibition [6] 1.29% | RAM network inhibition [7] 2.04%

Cc1cc(NC(=O)CSc2cn(CCNC(=O)c3ccccc3)c3ccccc23)no1
inactive: growth inhibition [1] -3.29% | growth inhibition [2] -0.585% | viability increase [3] -0.97% | viability [4] 88.1% | viability [5] 88.7% | inhibition [6] 3.04% | RAM network inhibition [7] 6.89%

O=C(Cn1cnc2c(cnn2-c2ccc(Cl)cc2)c1=O)NC1CCCCC1
inactive: growth inhibition [1] -1.74% | growth inhibition [2] 6.22% | viability increase [3] -3.89% | viability [4] 91.3% | viability [5] 91.7% | inhibition [6] 3.79% | RAM network inhibition [7] 2.4%

Cn1c(SCCSc2nnc(-c3ccccc3)n2C)nnc1-c1ccccc1
inactive: growth inhibition [1] -12.1% | growth inhibition [2] 8.02% | viability increase [3] -0.26% | viability [4] 97.4% | viability [5] 93.8% | inhibition [6] 1.62% | RAM network inhibition [7] 5.17%

Cn1c(=O)c2cc(S(=O)(=O)NC(C(=O)N3CCCCCC3)c3ccccc3)ccc2n(C)c1=O (stereo not given)
inactive: growth inhibition [1] -16.6% | growth inhibition [2] -23.3% | viability increase [3] -1.22% | viability [4] 104% | viability [5] 89.1% | inhibition [6] 0.175% | RAM network inhibition [7] 2.61%

O=C(Nc1nc(-c2cc3ccccc3oc2=O)cs1)c1ccco1
inactive: growth inhibition [1] -17.5% | growth inhibition [2] -10.9% | viability increase [3] -1.98% | viability [4] 102% | viability [5] 100% | inhibition [6] 1.57% | RAM network inhibition [7] 3.32%

CC(=O)n1c2ccccc2c2c1c1ccccc1n2C
inactive: growth inhibition [1] 10.6% | growth inhibition [2] 3.17% | viability increase [3] -4.83% | viability [4] 96% | viability [5] 82.6% | inhibition [6] 2.49% | RAM network inhibition [7] 2%

Nc1nc2c(c3c1c(=O)oc1ccccc13)CCCCC2
inactive: growth inhibition [1] -4.79% | growth inhibition [2] 5.31% | viability increase [3] -2.59% | viability [4] 94.9% | viability [5] 96.2% | inhibition [6] 2.28% | RAM network inhibition [7] 2.05%

COc1cccc(NS(=O)(=O)c2cn(C)c(=O)n(C)c2=O)c1
inactive: growth inhibition [1] -11% | growth inhibition [2] -3.64% | viability increase [3] -0.89% | viability [4] 93.7% | viability [5] 92.9% | inhibition [6] 2.42% | RAM network inhibition [7] 0.89%

O=C(CSc1ncnc2c1oc1ccccc12)NC1CCCCC1
inactive: growth inhibition [1] -5.42% | growth inhibition [2] 3.17% | viability increase [3] -0.15% | viability [4] 95% | viability [5] 85.3% | inhibition [6] 1.92% | RAM network inhibition [7] 4.21%

O=C(CCN1CCN(c2ccccc2)CC1)Nc1ccc2c(c1)OCO2
inactive: growth inhibition [1] -5.71% | growth inhibition [2] 0.05% | viability increase [3] -4.06% | viability [4] 91.7% | viability [5] 92.4% | inhibition [6] 2.58% | RAM network inhibition [7] 1.28%

Cc1ccccc1-n1c(C)nc2ccccc21
inactive: growth inhibition [1] -17.5% | growth inhibition [2] -1.88% | viability increase [3] -0.13% | viability [4] 95.9% | viability [5] 93.7% | inhibition [6] 1.79% | RAM network inhibition [7] 1.56%

O=C(Nc1nc(-c2ccc3c(c2)OCO3)cs1)C1COc2ccccc2O1 (stereo not given)
inactive: growth inhibition [1] 0.51% | growth inhibition [2] 3.12% | viability increase [3] 1.56% | viability [4] 99.8% | viability [5] 88.9% | inhibition [6] 2.81% | RAM network inhibition [7] 4.11%

Cc1cc(C)n(-c2nc3ccccc3c3nc(C)nn23)n1
inactive: growth inhibition [1] -10.5% | growth inhibition [2] -2.51% | viability increase [3] -0.57% | viability [4] 104% | viability [5] 101% | inhibition [6] 0.195% | RAM network inhibition [7] 4.75%

Cn1c(=O)c2c(nc(SCCN3CCOCC3)n2Cc2ccccc2Cl)n(C)c1=O
inactive: growth inhibition [1] -14.9% | growth inhibition [2] 1.19% | viability increase [3] -5.35% | viability [4] 91.8% | viability [5] 94.9% | inhibition [6] 0.27% | RAM network inhibition [7] 5%

Brc1ccc(OCCOCCN2CCOCC2)cc1
inactive: growth inhibition [1] -13.4% | growth inhibition [2] -8.66% | viability increase [3] 2.95% | viability [4] 91.7% | viability [5] 93% | inhibition [6] 0.12% | RAM network inhibition [7] 1.24%

CCc1ccc2[nH]cc(C(=O)OCCOC)c(=O)c2c1
inactive: growth inhibition [1] -19.9% | growth inhibition [2] 0.075% | viability increase [3] -1.15% | viability [4] 88% | viability [5] 87.5% | inhibition [6] 1.91% | RAM network inhibition [7] 1.6%
